According to ChEMBL document CHEMBL4033800, “Further Developments of the Phenyl-Pyrrolyl Pentane Series of Nonsteroidal Vitamin D Receptor Modulators as Anticancer Agents” (J Med Chem, 2018):
Activity calls are given as the source filed them. The calls are words filed in the database; no cut-off is given here.

Legend:
MCF7 [1] = test: Antiproliferative activity against human MCF7 cells after 48 hrs by MTT assay; assay type: functional, cell-based; conditions: MCF7, 48 h
MCF7 [2] = test: Induction of apoptosis in human MCF7 cells assessed as viable cells at 1 uM after 24 hrs by Annexin V-FITC/propidium iodide-staining based flow cytometry (reference value: 98.2%); assay type: functional; conditions: MCF7, 24 h, read-out: Activity
MCF7 [3] = test: Induction of cell cycle arrest in human MCF7 cells assessed as accumulation at G0/G1 phase at 1 uM after 24 hrs by propidium iodide-staining based flow cytometry (reference value: 56.03%); assay type: functional
PC-3 = test: Antiproliferative activity against human PC3 cells after 48 hrs by MTT assay; assay type: functional, cell-based; conditions: PC-3, 48 h
[4] = Drug uptake in human MCF7 cells at 1 uM after 10 mins by HPLC analysis; assay type: ADME, cell-based; conditions: mcf7, 10 min
Outline: (§1)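 MCF7 cells were given 1 µM compound in medium with 10% FBS for 10 or 30 min. Cells and medium were extracted separately with chloroform/methanol (3:1, v/v) and analysed by HPLC. Mean ± SEM, n = 3.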

HepG2 = test: Antiproliferative activity against human HepG2 cells after 48 hrs by MTT assay; assay type: functional, cell-based; conditions: HepG2, 48 h
MCF7 [5] = test: Antitumor activity against human MCF7 cells xenografted in BALB/c nude mouse assessed as tumor growth inhibition at 10 mg/kg, ip administered every other day; assay type: functional, organism-based
Outline: (§2)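 MCF7 cells transplanted orthotopically into the breast of athymic nude mice. Dosing at 10 mg/kg i.p. in vehicle of polyoxyethylated castor oil/ethanol/saline 1:1:18, with vehicle and saline control groups. Body weight, tumor volume and serum calcium followed.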

[6] = Drug uptake in human MCF7 cells at 1 uM after 30 mins by HPLC analysis; assay type: ADME, cell-based; conditions: mcf7, 0.5 h; outline: as §1
L02 = test: Antiproliferative activity against human L02 cells after 48 hrs by MTT assay; assay type: cell-based; conditions: L02, 48 h
MCF7 [7] = test: Induction of apoptosis in human MCF7 cells assessed as necrotic cells at 1 uM after 24 hrs by Annexin V-FITC/propidium iodide-staining based flow cytometry (reference value: 0.031%); assay type: functional
MCF7 [8] = test: Induction of apoptosis in human MCF7 cells assessed as late apoptotic cells at 1 uM after 24 hrs by Annexin V-FITC/propidium iodide-staining based flow cytometry (reference value: 0.062%); assay type: functional
MCF7 [9] = test: Induction of apoptosis in human MCF7 cells assessed as early apoptotic cells at 1 uM after 24 hrs by Annexin V-FITC/propidium iodide-staining based flow cytometry (reference value: 1.74%); assay type: functional
Mus musculus [10] = test: Hypercalcemic effect in ICR mouse at 30 mg/kg/day, ip administered for 7 days measured on day 8 post-dose by MTB-based assay relative to control; assay type: ADME, organism-based; conditions: in vivo, 168 h
Outline: (§3)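 Mice were dosed i.p. over a 7-day period and serum calcium was then measured. Each dose level was compared with a vehicle-treated control group (saline cited as the comparator). Data are mean ± SEM, n = 6 per group. Significance versus vehicle was reported at p < 0.05, 0.01 and 0.001.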

Mus musculus [11] = test: Hypercalcemic effect in ICR mouse at 0.5 to 5 mg/kg/day, ip administered for 7 days measured on day 8 post-dose by MTB-based assay relative to control; assay type: ADME, organism-based; conditions: in vivo, 168 h; outline: as §3
MCF7 [12] = test: Induction of apoptosis in human MCF7 cells xenografted in BALB/c nude mouse at 10 mg/kg, ip administered every other day by TUNEL assay; assay type: functional, organism-based
Outline: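 Apoptosis in MCF7 orthotopic tumor sections from nude mice given 10 mg/kg i.p. was scored by TUNEL staining.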

Vitamin D3 receptor = target: T1, Vitamin D3 receptor (Homo sapiens, UniProt P11473); test: Displacement of fluormone VDR red from human full length VDR after 4 hrs by fluorescence polarization assay
T1 sequence (P11473 whole entry): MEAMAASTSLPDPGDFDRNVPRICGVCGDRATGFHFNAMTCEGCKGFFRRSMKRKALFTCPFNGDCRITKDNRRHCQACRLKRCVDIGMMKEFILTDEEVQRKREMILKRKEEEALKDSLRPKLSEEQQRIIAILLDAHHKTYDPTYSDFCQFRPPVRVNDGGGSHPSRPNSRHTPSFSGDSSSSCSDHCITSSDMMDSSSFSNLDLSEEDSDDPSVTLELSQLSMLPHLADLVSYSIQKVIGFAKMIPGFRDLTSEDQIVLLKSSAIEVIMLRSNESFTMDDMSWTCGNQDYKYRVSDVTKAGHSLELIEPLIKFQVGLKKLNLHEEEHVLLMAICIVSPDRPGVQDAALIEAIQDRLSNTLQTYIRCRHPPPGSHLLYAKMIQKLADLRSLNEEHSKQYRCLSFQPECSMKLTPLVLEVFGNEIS

MCF7 [13] = test: Induction of cell cycle arrest in human MCF7 cells assessed as accumulation at G2/M phase at 1 uM after 24 hrs by propidium iodide-staining based flow cytometry (reference value: 12.41%); assay type: functional
MCF7 [14] = test: Induction of cell cycle arrest in human MCF7 cells assessed as accumulation at S phase at 1 uM after 24 hrs by propidium iodide-staining based flow cytometry (reference value: 31.55%); assay type: functional
Caco-2 = test: Antiproliferative activity against human Caco2 cells after 48 hrs by MTT assay; assay type: functional, cell-based; conditions: Caco-2, 48 h
Mus musculus [15] = test: Toxicity in BALB/c nude mouse xenografted with human MCF7 cells assessed increase in serum calcium levels at 10 mg/kg, ip administered every other day relative to control; assay type: organism-based; conditions: in vivo; outline: as §2
Mus musculus [16] = test: Toxicity in BALB/c nude mouse xenografted with human MCF7 cells assessed as change in body weight at 10 mg/kg, ip administered every other day relative to control; assay type: organism-based; conditions: in vivo; outline: as §2
[17] = Half life in iv dosed Sprague-Dawley rat; assay type: ADME, organism-based; conditions: in vivo
Mus musculus [18] = test: Hypercalcemic effect in ICR mouse assessed as serum calcium levels at 5 ug/kg, ip administered for 7 days measured on day 8 post-dose by MTB-based assay (reference value: 7.05 mg/dl); assay type: ADME, organism-based; conditions: in vivo, 0.005 mg/kg, 168 h; outline: as §3
Mus musculus [19] = test: Hypercalcemic effect in ICR mouse at 0.5 ug/kg, ip administered for 7 days measured on day 8 post-dose by MTB-based assay relative to control; assay type: ADME, organism-based; conditions: in vivo, 0.0005 mg/kg, 168 h; outline: as §3
[20] = Drug metabolism in human MCF7 cells at 1 uM after 24 hrs by HPLC analysis; assay type: ADME, cell-based; conditions: read-out: Drug metabolism
Outline: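 MCF7 cells were incubated 24 h with 1 µM compound, alongside a medium-only incubation without cells. Mixtures were extracted with chloroform/methanol (3:1, v/v) and quantified by HPLC. Mean ± SEM, n = 3.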

Compound	viability at 1 µM (MCF7 [2])	Activity (MCF7 [3])	Drug uptake [4]	Drug uptake [6]	Activity (MCF7 [7])	Activity (MCF7 [8])	Activity (MCF7 [9])	Activity (MCF7 [13])	Activity (MCF7 [14])	also measured
CCN(CC)CCNC(=O)c1ccc(C(CC)(CC)c2ccc(OCCC(O)(CC)CC)c(C)c2)n1CC	89.2%	68.92%	Active	Active	0.24%	2.81%	7.74%	4.77%	26.31%	IC50 (MCF7 [1]): 0.55 µM; IC50 (PC-3): 3.35 µM; IC50 (HepG2): 0.23 µM; TGI (MCF7 [5]): Active; IC50 (L02): 2.29 µM; Activity (Mus musculus [10]): Toxic; Activity (Mus musculus [11]): Non-Toxic; Activity (MCF7 [12]): Active; IC50 (Vitamin D3 receptor): 0.271 µM; IC50 (Caco-2): 1.63 µM; Activity (Mus musculus [15]): Non-Toxic; Activity (Mus musculus [16]): Non-Toxic
C=C1/C(=C\C=C2/CCC[C@]3(C)[C@@H]([C@H](C)CCCC(C)(C)O)CC[C@@H]23)C[C@@H](O)C[C@@H]1O [CALCITRIOL]	89.8%	63.49%	6.5%	10.4%	0.15%	3.44%	6.59%	12.61%	23.9%	half-life [17]: 4.27 h; Activity (Mus musculus [18]): 11.04 mg/dL; Activity (Mus musculus [19]): Non-Toxic; metabolised at 24 h, 1 µM [20]: 27%
